The text below walks through data of ChEMBL document CHEMBL5150070, “Tricyclic SpiroLactams Kill Mycobacteria In Vitro and In Vivo by Inhibiting Type II NADH Dehydrogenases” (J Med Chem, 2022).

Molecules are shown by their SMILES. Values after ≈ are worked out from the molar mass of the structure shown. Active and inactive are the calls of the source. The calls are words filed in the database; no cut-off is given here.

Series [1] deals with Mycobacterium marinum. In words: In vivo antimycobacterial efficacy in Mycobacterium marinum expressing Wasabi infected zebrafish larvae assessed as prolongation of survival time at 4.8 uM treated for 4 days after 1 day post infection. Type of series: functional. To be noted: time 4 day.
Series [2] concerns the target T1, Type II NADH:quinone oxidoreductase NdhA (Mycobacterium tuberculosis, UniProt P95200).
T1 sequence (P95200 whole entry): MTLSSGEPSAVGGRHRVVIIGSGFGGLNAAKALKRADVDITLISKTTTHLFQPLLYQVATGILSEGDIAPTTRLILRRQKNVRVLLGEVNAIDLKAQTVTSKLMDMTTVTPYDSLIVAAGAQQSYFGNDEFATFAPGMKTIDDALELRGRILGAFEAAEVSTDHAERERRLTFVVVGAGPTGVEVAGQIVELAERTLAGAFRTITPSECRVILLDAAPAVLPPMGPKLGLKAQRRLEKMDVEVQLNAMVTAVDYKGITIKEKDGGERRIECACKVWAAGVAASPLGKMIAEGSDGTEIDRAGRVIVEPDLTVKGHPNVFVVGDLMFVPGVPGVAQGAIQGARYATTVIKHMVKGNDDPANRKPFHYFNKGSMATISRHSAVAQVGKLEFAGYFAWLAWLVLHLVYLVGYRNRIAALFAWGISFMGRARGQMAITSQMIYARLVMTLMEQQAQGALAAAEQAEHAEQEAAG
In words: Inhibition of Mycobacterium smegmatis MC2 155 recombinant ndhA assessed as rate of NADH oxidation in the presence of an electron acceptor menadione. Set-up: species or system Mycolicibacterium smegmatis.

Series [3] in a line: Toxicity in noninfected zebrafish larvae assessed as larval development. More on the design: species or system Danio rerio. To be noted: in vivo.
In series [4] the target is Type II NADH:quinone oxidoreductase Ndh (Mycobacterium tuberculosis, UniProt P95160). Put plainly: Inhibition of Mycobacterium tuberculosis recombinant type II NADH dehydrogenase ndh expressed in Escherichia coli assessed as rate of NADH oxidation in the presence of an electron acceptor menadione. The essentials: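 Purified N-terminal MBP-tagged Mtb Ndh (Rv1854c) expressed in E. coli, 70 nM, with 500 µM NADH in 50 mM HEPES pH 7.1 (K₂HPO₄). Compound pre-incubated 15 min at 25°C, reaction started with 100 µM menadione. NADH oxidation followed at 340 nm every 60 s. Rate taken from linear slope; IC50 is the mean ± SD of at least 3 independent experiments.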
Chain of Type II NADH:quinone oxidoreductase Ndh (P95160 whole entry): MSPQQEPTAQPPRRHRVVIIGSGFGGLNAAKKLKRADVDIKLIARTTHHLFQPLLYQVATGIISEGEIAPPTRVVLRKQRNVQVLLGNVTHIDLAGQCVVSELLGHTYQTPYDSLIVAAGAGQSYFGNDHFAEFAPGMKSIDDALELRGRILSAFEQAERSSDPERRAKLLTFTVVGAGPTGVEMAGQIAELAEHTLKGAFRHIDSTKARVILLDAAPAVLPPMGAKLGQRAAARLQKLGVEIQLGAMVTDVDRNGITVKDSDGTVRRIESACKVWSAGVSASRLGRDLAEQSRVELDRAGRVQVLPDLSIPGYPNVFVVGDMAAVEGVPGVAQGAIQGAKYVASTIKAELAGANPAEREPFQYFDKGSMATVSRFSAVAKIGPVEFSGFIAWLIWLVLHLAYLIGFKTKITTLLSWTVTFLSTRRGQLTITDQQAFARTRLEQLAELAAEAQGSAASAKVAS

Series [5] has as its system Mycobacterium tuberculosis. Put plainly: Antimycobacterial activity against Mycobacterium tuberculosis H37Rv assessed as reduction in bacterial cell growth by measuring resazurin reduction incubated for 6 days by fluorescence microplate based assay. Type of series: functional. To be noted: time 6 day. (The colour change of resazurin is a common sign of viable cells or microbes.)

In series [6] the test system is Mycobacterium marinum. Put plainly: in vivo antimycobacterial efficacy in Mycobacterium marinum infected zebrafish larvae assessed as reduction in bacterial burden at 0.25 to 2 micog/ml measured after 2 to 4 days off post infection. It is filed as functional, organism-based. Conditions: time 2-4 day.
A short description of series [7]: Toxicity in noninfected zebrafish larvae assessed as toxic effect. More on the design: species or system Danio rerio. To be noted: in vivo.
The subject of series [8] is Mycobacterium marinum. In words: In vivo antimycobacterial efficacy in Mycobacterium marinum expressing Wasabi infected zebrafish larvae assessed as prolongation of survival treated for 4 days after 1 day post infection. Conditions: dose 0.3-1.2 µM, time 4.0 day, DDE = dose-dependent effect. It is filed as functional, organism-based. An outline of the steps: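 Golden mutant or Tg(mpeg1:mCherry) zebrafish embryos were dechorionated and anaesthetised in 0.016% tricaine. At 30 hpf, 2–3 nL containing about 200–250 cfu of Wasabi-expressing M. marinum M (pTEC15) was injected into the caudal vein. The inoculum was confirmed by plating on 7H10. Embryos were kept in E3 at 28.5 °C, 12 per well, to follow infection and survival.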

Series [9] is described as follows: Octanol/PBS partition coefficient, logD of compound at pH 7.4 measured after 2 hrs by shake flask method. To be noted: octanol/water, pH 7.4, 2 h. Type of series: physicochemical. An outline of the steps:
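A 10 mM DMSO stock was diluted 50-fold into 1:1 octanol:PBS pH 7.4 and shaken gently for 2 h at room temperature. Each phase was diluted 50-fold in MeOH and quantified by LC-MS/MS. LogD = log of the octanol/PBS concentration ratio from mass signals. Run in triplicate.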

Series [10] concerns Mycobacterium tuberculosis. In words: Antimycobacterial activity against Mycobacterium tuberculosis H37Rv infected in human A-THP1 macrophages assessed as viability of infected macrophages incubated for 96 hrs by fluorescence microplate assay. Type of series: functional, organism-based. The essentials: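 THP-1 cells differentiated with 50 ng/mL PMA for 72 h, infected with log-phase H37Rv (MOI 10, 2 h), and extracellular bacteria killed with 50 µg/mL amikacin for 1 h. Cells detached and seeded at 5×10⁵/mL in RPMI-10% FBS with PMA onto pre-dispensed compound, 96 h at 37°C, 5% CO₂. Macrophage viability by 0.05% resazurin fluorescence.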

As for `CC(C)[C@H]1CO[C@]23CCN(Cc4ccc(C(F)(F)F)nc4)C[C@H]2CCC(=O)N13`, the Time in the series on Mycobacterium marinum [1] was 3 days. Moreover, the IC50 was determined as 330 nM in [2], 32 nM in [4] and 2400 nM in series [10]. Moreover, the Activity result in series [3] is “Non-Toxic”; in [7], “Non-Toxic”; in the series with Mycobacterium marinum [8] it was “Dde”. For the same compound, in [5], the MIC98 was determined as 0.59 µM (≈ 0.234 µg/mL). In the series with Mycobacterium marinum [6], the outcome was Active. For the same compound, the logD in series [9] was 2.7.

For `NNC(=O)c1ccncc1` [ISONIAZID], the IC50 in series [10] came to 204 nM.

For `CC(C)[C@H]1CO[C@]23CCN(Cc4ccc(Cl)cc4)C[C@H]2CCC(=O)N13`, the IC50 in series [2] turned out to be 96 nM; in series [4] it was 28 nM. For the same compound, in [5], the MIC98 came to 0.25 µM (≈ 0.0907 µg/mL).

Turning to `O=C1CC[C@@H]2CN(Cc3ccccc3)CC[C@@]23OC[C@H](C2CC2)N13`, the MIC98 in [5] is 37.5 µM (≈ 12.2 µg/mL).

Take `Cc1ccc(CN2CC[C@]34OC[C@H](C(C)C)N3C(=O)CC[C@@H]4C2)cc1`: the MIC98 in [5] came out at 1.7 µM (≈ 0.582 µg/mL).

`CC[C@H]1CO[C@]23CCN(Cc4ccccc4)C[C@H]2CCC(=O)N13`: the MIC98 in [5] is 18.8 µM (≈ 5.91 µg/mL).

One may read the IC50 as the midpoint of a concentration-inhibition curve. Broadly, the logD is the decadic logarithm of the distribution of all forms, ionised or not, between an organic phase and buffer at a given pH. Read a high logD as a more lipophilic compound.
